Results: ChEMBL document CHEMBL4689842, “EUbOPEN Chemogenomics Library wave 1” (2021)

System: U2OS
Assay: Multiplex assay against U2OS
Assay type: toxicity, cell-based
Conditions: human
In short: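 On a CQ1 microscope at 37°C and 5% CO2, live cells were imaged after compound addition. They had been stained at seeding with Hoechst33342, BioTracker Green Microtubule Cytoskeleton Dye, MitoTracker Red and Annexin V Alexa Fluor 680. CellPathfinder machine-learning gating assigned cells to Hoechst high-intensity objects or normal cells, normal cells to healthy, pyknosed or fragmented nuclei, and pyknosed cells to mitotic or apoptotic. Tubulin, mitochondrial-mass and membrane-permeability phenotypes are per cents of healthy-nucleus cells.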

[1] = 12 h, 1 µM, compound concentration 1 uM, replicate 1
[2] = 12 h, 1 µM, compound concentration 1 uM, replicate 2
[3] = 12 h, 10 µM, compound concentration 10 uM, replicate 1
[4] = 12 h, 10 µM, compound concentration 10 uM, replicate 2
[5] = 24 h, 1 µM, compound concentration 1 uM, replicate 1
[6] = 24 h, 1 µM, compound concentration 1 uM, replicate 2
[7] = 24 h, 10 µM, compound concentration 10 uM, replicate 1
[8] = 24 h, 10 µM, compound concentration 10 uM, replicate 2
[9] = 48 h, 1 µM, compound concentration 1 uM, replicate 1
[10] = 48 h, 1 µM, compound concentration 1 uM, replicate 2
[11] = 48 h, 10 µM, compound concentration 10 uM, replicate 1
[12] = 48 h, 10 µM, compound concentration 10 uM, replicate 2

SMILES: Cl.Oc1ccc2c3c1O[C@H]1c4[nH]c5c(c4C[C@@]4(O)[C@@H](C2)N(CC2CC2)CC[C@]314)C[C@@]1(O)[C@H]2Cc3ccc(O)c4c3[C@@]1(CCN2CC1CC1)[C@H]5O4
- Population Apoptotic (%) [1]: 38%
- Population Fragmented Nuclei (%) [1]: 9%
- Population Healthy Nuclei (%) [1]: 79%
- Population Hoechst High Intensity Objects (%) [1]: 6%
- Population Membrane Permeable-Phenotype (%) [1]: 9%
- Population Mitochondria Different-Phenotype (%) [1]: 15%
- Population Mitotic Cells (%) [1]: 61%
- Population Normal (%) [1]: 93%
- Population Tubulin-Different-Phenotype (%) [1]: 14%
- Total Cell Count [1]: 105
- Population Apoptotic (%) [2]: 42%
- Population Fragmented Nuclei (%) [2]: 3%
- Population Healthy Nuclei (%) [2]: 86%
- Population Hoechst High Intensity Objects (%) [2]: 9%
- Population Membrane Permeable-Phenotype (%) [2]: 10%
- Population Mitochondria Different-Phenotype (%) [2]: 19%
- Population Mitotic Cells (%) [2]: 57%
- Population Normal (%) [2]: 90%
- Population Pyknosed Nuclei (%) [2]: 10%
- Population Tubulin-Different-Phenotype (%) [2]: 17%
- Total Cell Count [2]: 97
- Population Apoptotic (%) [3]: 57%
- Population Fragmented Nuclei (%) [3]: 14%
- Population Healthy Nuclei (%) [3]: 73%
- Population Hoechst High Intensity Objects (%) [3]: 6%
- Population Membrane Permeable-Phenotype (%) [3]: 6%
- Population Mitochondria Different-Phenotype (%) [3]: 10%
- Population Mitotic Cells (%) [3]: 42%
- Population Normal (%) [3]: 93%
- Population Pyknosed Nuclei (%) [3]: 12%
- Population Tubulin-Different-Phenotype (%) [3]: 3%
- Total Cell Count [3]: 183
- Population Apoptotic (%) [4]: 93%
- Population Fragmented Nuclei (%) [4]: 12%
- Population Healthy Nuclei (%) [4]: 48%
- Population Hoechst High Intensity Objects (%) [4]: 7%
- Population Membrane Permeable-Phenotype (%) [4]: 52%
- Population Mitochondria Different-Phenotype (%) [4]: 26%
- Population Mitotic Cells (%) [4]: 6%
- Population Normal (%) [4]: 92%
- Population Pyknosed Nuclei (%) [4]: 38%
- Population Tubulin-Different-Phenotype (%) [4]: 89%
- Total Cell Count [4]: 73
- Population Apoptotic (%) [5]: 30%
- Population Fragmented Nuclei (%) [5]: 7%
- Population Healthy Nuclei (%) [5]: 80%
- Population Hoechst High Intensity Objects (%) [5]: 3%
- Population Membrane Permeable-Phenotype (%) [5]: 6%
- Population Mitochondria Different-Phenotype (%) [5]: 12%
- Population Mitotic Cells (%) [5]: 69%
- Population Normal (%) [5]: 96%
- Population Pyknosed Nuclei (%) [5]: 11%
- Population Tubulin-Different-Phenotype (%) [5]: 9%
- Total Cell Count [5]: 113
- Population Apoptotic (%) [6]: 25%
- Population Fragmented Nuclei (%) [6]: 3%
- Population Healthy Nuclei (%) [6]: 91%
- Population Hoechst High Intensity Objects (%) [6]: 4%
- Population Membrane Permeable-Phenotype (%) [6]: 10%
- Population Mitochondria Different-Phenotype (%) [6]: 13%
- Population Mitotic Cells (%) [6]: 75%
- Population Normal (%) [6]: 95%
- Population Pyknosed Nuclei (%) [6]: 4%
- Population Tubulin-Different-Phenotype (%) [6]: 18%
- Total Cell Count [6]: 94
- Population Apoptotic (%) [7]: 55%
- Population Fragmented Nuclei (%) [7]: 9%
- Population Healthy Nuclei (%) [7]: 80%
- Population Hoechst High Intensity Objects (%) [7]: 3%
- Population Membrane Permeable-Phenotype (%) [7]: 3%
- Population Mitochondria Different-Phenotype (%) [7]: 8%
- Population Mitotic Cells (%) [7]: 45%
- Population Normal (%) [7]: 96%
- Population Pyknosed Nuclei (%) [7]: 10%
- Population Tubulin-Different-Phenotype (%) [7]: 5%
- Total Cell Count [7]: 231
- Population Apoptotic (%) [8]: 76%
- Population Fragmented Nuclei (%) [8]: 13%
- Population Healthy Nuclei (%) [8]: 58%
- Population Hoechst High Intensity Objects (%) [8]: 13%
- Population Membrane Permeable-Phenotype (%) [8]: 48%
- Population Mitochondria Different-Phenotype (%) [8]: 33%
- Population Mitotic Cells (%) [8]: 23%
- Population Normal (%) [8]: 86%
- Population Pyknosed Nuclei (%) [8]: 28%
- Population Tubulin-Different-Phenotype (%) [8]: 77%
- Total Cell Count [8]: 91
- Population Apoptotic (%) [9]: 22%
- Population Fragmented Nuclei (%) [9]: 4%
- Population Hoechst High Intensity Objects (%) [9]: 3%
- Population Membrane Permeable-Phenotype (%) [9]: 2%
- Population Mitochondria Different-Phenotype (%) [9]: 11%
- Population Mitotic Cells (%) [9]: 77%
- Population Normal (%) [9]: 96%
- Population Pyknosed Nuclei (%) [9]: 8%
- Population Tubulin-Different-Phenotype (%) [9]: 11%
- Total Cell Count [9]: 107
- Population Apoptotic (%) [10]: 14%
- Population Fragmented Nuclei (%) [10]: 6%
- Population Healthy Nuclei (%) [10]: 87%
- Population Hoechst High Intensity Objects (%) [10]: 4%
- Population Membrane Permeable-Phenotype (%) [10]: 9%
- Population Mitochondria Different-Phenotype (%) [10]: 16%
- Population Mitotic Cells (%) [10]: 85%
- Population Normal (%) [10]: 95%
- Population Pyknosed Nuclei (%) [10]: 5%
- Population Tubulin-Different-Phenotype (%) [10]: 14%
- Total Cell Count [10]: 96
- Population Apoptotic (%) [11]: 47%
- Population Fragmented Nuclei (%) [11]: 4%
- Population Healthy Nuclei (%) [11]: 89%
- Population Hoechst High Intensity Objects (%) [11]: 3%
- Population Membrane Permeable-Phenotype (%) [11]: 1%
- Population Mitochondria Different-Phenotype (%) [11]: 9%
- Population Mitotic Cells (%) [11]: 52%
- Population Normal (%) [11]: 96%
- Population Pyknosed Nuclei (%) [11]: 6%
- Population Tubulin-Different-Phenotype (%) [11]: 4%
- Total Cell Count [11]: 365
- Population Apoptotic (%) [12]: 60%
- Population Fragmented Nuclei (%) [12]: 11%
- Population Healthy Nuclei (%) [12]: 73%
- Population Hoechst High Intensity Objects (%) [12]: 8%
- Population Membrane Permeable-Phenotype (%) [12]: 30%
- Population Mitochondria Different-Phenotype (%) [12]: 34%
- Population Mitotic Cells (%) [12]: 40%
- Population Normal (%) [12]: 91%
- Population Pyknosed Nuclei (%) [12]: 15%
- Population Tubulin-Different-Phenotype (%) [12]: 84%
- Total Cell Count [12]: 129
